According to ChEMBL document CHEMBL1141177, “The novel L- and D-amino acid derivatives of hydroxyurea and hydantoins: synthesis, X-ray crystal structure study, and cytostatic and antiviral activity evaluations” (J Med Chem, 2005):
In brackets after ≈: the same amount, converted by molar mass.

What was measured:
WI-38 = assay: Inhibition of normal human fibroblast cell line (WI 38) growth; type: functional, cell-based
How it was run: (§1)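 Monolayers in DMEM with 10% FBS, 2 mM L-glutamine, penicillin/streptomycin, 37 °C, 5% CO2. Cells seeded on day 0, then compounds added in 5- and 10-fold dilutions (10^-8–10^-4 M) for 72 h. MTT read-out at 570 nm. Percent growth calculated relative to time-zero and untreated OD. Quadruplicates in three experiments; IC50 by linear interpolation, highest concentration reported as ">" when not reached.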

L1210 = assay: Inhibition of murine leukemia cells (L1210) growth; type: functional, cell-based; details: Mus musculus
MOLT-4 = assay: Inhibition of human T-lymphocyte cell line (Molt4/C8) growth; type: functional, cell-based
HEp-2 = assay: Inhibition of laryngeal carcinoma cell line (Hep-2) growth; type: functional, cell-based; details: Homo sapiens; how it was run: as §1
HeLa = assay: Inhibition of cervical carcinoma cell line (HeLa) growth; type: functional, cell-based; details: Homo sapiens; how it was run: as §1
MIA PaCa-2 = assay: Inhibition of pancreatic carcinoma cell line (MiaPaCa-2) growth; type: functional, cell-based; details: Homo sapiens; how it was run: as §1
MCF7 = assay: Inhibition of breast carcinoma cell line (MCF-7) growth; type: functional, cell-based; details: Homo sapiens; how it was run: as §1
SW-620 = assay: Inhibition of colon carcinoma cell line (SW 620) growth; type: functional, cell-based; details: Homo sapiens; how it was run: as §1
[1] = Effective concentration required to reduce plaque formation by AD-169 strain of CMV virus in Human embryonic lung cells; type: functional, cell-based
How it was run: (§2)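 Plaque reduction assay in human embryonic lung (HEL) cell cultures, virus input 100 plaque forming units. Viruses: CMV strains AD-169 and Davis, VZV TK+ strain OKA and TK− strain 07/1. EC50 is the concentration that reduces virus plaque formation by 50%.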

HEL [2] = assay: Minimum cytotoxic concentration of compound that causes alteration of cell morphology in human embryonic lung cells; type: functional
How it was run: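 Human embryonic lung (HEL) cells were examined microscopically. MCC is the minimum concentration that causes a detectable alteration of cell morphology.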

HEL [3] = assay: Cytotoxic concentration to reduce the 50% cell growth of human embryonic lung cells; type: functional
[4] = Effective concentration required to reduce plaque formation by Davis strain of CMV virus in Human embryonic lung cells; type: functional, cell-based; how it was run: as §2
Human alphaherpesvirus 3 [5] = assay: Effective concentration of compound required to reduce plaque formation by OKA strain of thymidine kinase positive VZ virus TK+ in human embryonic lung cells; type: functional, organism-based; details: Human alphaherpesvirus 3, lung
Human alphaherpesvirus 3 [6] = assay: Reduction of plaque formation by VZV07/1 strain of thymidine kinase(TK-) deficient VZ virus in human embryonic lung cells; type: functional, organism-based; details: Human alphaherpesvirus 3, lung
[7] = Homo sapiens, HEL, read-out: CC50

O=C(NO)NC(Cc1ccccc1)C(=O)NC1CCCC1 (centres undefined)
IC50 (WI-38): > 100 µM
IC50 (L1210): 145 µM
IC50 (MOLT-4): > 200 µM
IC50 (HEp-2): > 100 µM
IC50 (HeLa): > 100 µM
IC50 (MIA PaCa-2): > 100 µM
IC50 (MCF7): > 100 µM
IC50 (SW-620): > 100 µM

CCC(C)C1NC(=O)N(Cc2ccccc2)C1=O (centres undefined)
IC50 (MOLT-4): > 200 µM

O=C(NC1CCCCC1)C(Cc1ccccc1)NC(=O)n1nnc2ccccc21 (centres undefined)
IC50 (WI-38): 63.2 µM
IC50 (L1210): 126 µM
IC50 (MOLT-4): 116 µM
EC50 [1]: > 16 µg/mL
IC50 (HEp-2): 64.5 µM
IC50 (HeLa): 34.3 µM
MCC (HEL [2]): 80 µg/mL
IC50 (MIA PaCa-2): ≥ 100 µM
IC50 (MCF7): 20.7 µM
CC50 (HEL [3]; [7]): 33 µg/mL (≈ 84.3 µM)
EC50 [4]: > 16 µg/mL
IC50 (SW-620): 110 µM

CC(C)C(NC(=O)NO)C(=O)NC1CCCCC1 (centres undefined)
IC50 (WI-38): 58.8 µM
IC50 (L1210): > 100 µM
IC50 (MOLT-4): > 100 µM
IC50 (HEp-2): > 100 µM
IC50 (HeLa): > 100 µM
IC50 (MIA PaCa-2): > 100 µM
IC50 (MCF7): > 100 µM
IC50 (SW-620): > 100 µM

CCC(C)C(NC(=O)NO)C(=O)NC1CCCCC1 (centres undefined)
IC50 (WI-38): > 100 µM
IC50 (L1210): 89 µM
IC50 (MOLT-4): 150 µM
IC50 (HEp-2): > 100 µM
IC50 (HeLa): > 100 µM
IC50 (MIA PaCa-2): > 100 µM
IC50 (MCF7): > 100 µM
IC50 (SW-620): > 100 µM

CCC(C)C(NC(=O)NO)C(=O)NCc1ccccc1 (centres undefined)
IC50 (MOLT-4): 126 µM

O=C(NO)NC(Cc1ccccc1)C(=O)N1CCCC1 (centres undefined)
IC50 (WI-38): ≥ 100 µM
IC50 (L1210): > 200 µM
IC50 (MOLT-4): 192 µM
IC50 (HEp-2): ≥ 100 µM
IC50 (HeLa): > 100 µM
IC50 (MIA PaCa-2): > 100 µM
IC50 (MCF7): > 100 µM
IC50 (SW-620): > 100 µM

Nc1nc2c(ncn2COCCO)c(=O)[nH]1 [ACYCLOVIR]
MCC (HEL [2]): > 400 µg/mL
CC50 (HEL [3]): 200 µg/mL (≈ 888 µM)
CC50 (HEL [3]; [7]): 200 µg/mL (≈ 888 µM)

O=C(NO)NC(Cc1ccccc1)C(=O)NC(c1ccccc1)c1ccccc1 (centres undefined)
IC50 (WI-38): 32.8 µM
IC50 (L1210): 18 µM
IC50 (MOLT-4): 21 µM
IC50 (HEp-2): 61.3 µM
IC50 (HeLa): 39.8 µM
IC50 (MIA PaCa-2): 41.1 µM
IC50 (MCF7): 43.8 µM
IC50 (SW-620): 66.6 µM

CCC(C)C1NC(=O)N(C2CCCCC2)C1=O (centres undefined)
IC50 (MOLT-4): > 200 µM

O=C(NC(c1ccccc1)c1ccccc1)C(Cc1ccccc1)NC(=O)n1nnc2ccccc21 (centres undefined)
IC50 (WI-38): 14.3 µM
IC50 (L1210): 17 µM
IC50 (MOLT-4): 15 µM
EC50 [1]: > 16 µg/mL
IC50 (HEp-2): 40.5 µM
IC50 (HeLa): 30.2 µM
EC50 (Human alphaherpesvirus 3 [5]): > 0.13 µg/mL
EC50 (Human alphaherpesvirus 3 [6]): > 0.13 µg/mL
MCC (HEL [2]): 80 µg/mL
IC50 (MIA PaCa-2): 23.9 µM
IC50 (MCF7): 16.3 µM
CC50 (HEL [3]; [7]): 17.3 µg/mL (≈ 36.4 µM)
IC50 (SW-620): 37.6 µM

CCC(C)C(NC(=O)NO)C(=O)NC(c1ccccc1)c1ccccc1 (centres undefined)
IC50 (MOLT-4): 56 µM

O=C(NO)NC(C(=O)NCc1ccccc1)c1ccccc1 (centres undefined)
IC50 (MOLT-4): 17 µM

CC(C)C(NC(=O)n1nnc2ccccc21)C(=O)NC1CCCC1 (centres undefined)
IC50 (WI-38): ≥ 100 µM
IC50 (L1210): > 200 µM
IC50 (MOLT-4): > 200 µM
EC50 [1]: > 200 µg/mL
IC50 (HEp-2): 60.3 µM
IC50 (HeLa): 96.4 µM
EC50 (Human alphaherpesvirus 3 [5]): > 80 µg/mL
EC50 (Human alphaherpesvirus 3 [6]): > 200 µg/mL
MCC (HEL [2]): > 200 µg/mL
IC50 (MIA PaCa-2): > 100 µM
IC50 (MCF7): 79.3 µM
EC50 [4]: > 200 µg/mL
IC50 (SW-620): > 200 µM

CCC(C)C(NC(=O)n1nnc2ccccc21)C(=O)NC1CCCCC1 (centres undefined)
IC50 (MOLT-4): 98 µM

CCC(C)C(NC(=O)NO)C(=O)NC1CCCC1 (centres undefined)
IC50 (MOLT-4): > 100 µM

CCC(C)C(NC(=O)n1nnc2ccccc21)C(=O)NC(c1ccccc1)c1ccccc1 (centres undefined)
IC50 (MOLT-4): 79 µM
